For one series, the system named is C. elegans N2 strain. The series is described as follows: In vitro nematocidal. On the set-up: species or system Caenorhabditis elegans. In outline: (§1)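 C. elegans strains kept on NGM with E. coli. L1 obtained by bleaching and hatching eggs on unseeded NGM at 20 °C (~24 h). Thirty L1 per well, in triplicate, exposed in M9 to test compound at final 10–100,000 ng/mL with 0.5% DMSO, 72 h, 20 °C. Controls: DMSO, albendazole, ivermectin. Motility scored visually by inverted microscope; no movement = dead. EC50 by nonlinear regression; three independent replicates.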

The subject of another series is C. elegans CB347 strain. The series is described as follows: In vitro nematocidal. On the set-up: species or system Caenorhabditis elegans. In outline: as §1
The next series concerns HepG2 cells. The series is described as follows: MTT cytotoxicity testing on HepG2. The class given is cell-based, human. To be noted: HepG2, 24 h exposure, MTT; mean ± S.E. In outline:
(§2)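 Cells seeded at 20,000/well in MEM with 10% FBS, grown 24 h at 37 °C under 5% CO₂. Medium then replaced by test compound at final 10–100,000 ng/mL in MEM with 0.5% DMSO, 24 h. MTT added for 4 h; formazan dissolved in 4 mM HCl/0.1% NP-40 in isopropanol. Absorbance read at 590 nm, reference 620 nm. Viability relative to untreated; CC50 by nonlinear regression; three independent replicates.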

The next series concerns Caco-2 cells. The series is described as follows: MTT cytotoxicity testing on Caco-2. The class given is cell-based, human. To be noted: Caco-2, 24 h exposure, MTT; mean ± S.E. In outline:
as §2

Series [1] has as its system T. spiralis muscle-stage larvae (L1). The series is described as follows: In vitro nematocidal. On the set-up: species or system Trichinella spiralis. In outline: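 Female ICR mice (8 weeks old) were infected orally with 100 larvae. Muscle larvae were recovered at day 60 by 0.7% pepsin/0.7% HCl digestion and kept in RPMI with 10% FCS and penicillin/streptomycin. Thirty larvae per well, in triplicate, with test compound at final 10–100,000 ng/mL and 0.5% DMSO, 72 h, 37 °C. Controls: DMSO, albendazole, ivermectin. EC50 by nonlinear regression; three independent replicates.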

For another series, the system named is C. elegans JD608 strain. Put plainly: In vitro nematocidal. To be noted: Caenorhabditis elegans, 72 h. In outline: as §1
Series [2] in a line: MTT cytotoxicity testing on HepG2. The class given is cell-based, human. To be noted: human, HepG2 cells. In outline:
as §2

Series [3] is described as follows: MTT cytotoxicity testing on Caco-2. The class given is cell-based, human. The conditions noted are these: human, Caco-2 cells. In outline: as §2
Series [4] concerns T. spiralis muscle larvae. Details: species or system Trichinella spiralis. In outline:
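Muscle larvae were exposed to one concentration of test compound or to 0.5% DMSO. Extraction: cold methanol twice, then water, with freeze–thaw cycles and centrifugation at 4 °C; pooled extracts dried. Separation on C18 at 40 °C, 0.3 mL/min, formic acid water/acetonitrile gradient. Q-TOF ESI±, IDA with survey scan m/z 100–1000; pooled QCs. Processed in MS-DIAL and MetaboAnalyst; 3 biological × 2 technical replicates.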

The conditions of series [5]: no reference given; cited from earlier work.
[6] abbreviates: T. spiralis metabolite, quercetin at EC50 vs DMSO.
[7] abbreviates: T. spiralis, quercetin at EC50 vs DMSO control.

Molecules are shown by their SMILES. A value given as a limit tells only on which side of the number the result lay.

In the case of `CC[C@H](C)[C@H]1O[C@]2(CC[C@@H]1C)C[C@@H]1C[C@@H](C/C=C(\C)[C@@H](O[C@H]3C[C@H](OC)[C@@H](O[C@H]4C[C@H](OC)[C@@H](O)[C@H](C)O4)[C@H](C)O3)[C@@H](C)/C=C/C=C3\CO[C@@H]4[C@H](O)C(C)=C[C@@H](C(=O)O1)[C@]34O)O2` [IVM, ivermectin, reference compound], the concentration for a half-maximal effect (EC50) turned out to be 17.7 ± 1.85 µM with C. elegans N2 strain (C. elegans N2 (wild type), L1, 72 h at 20 °C, motility, mean ± S.E.); 15.4 ± 6.07 µM in the series on C. elegans CB347 strain (C. elegans CB347 (albendazole-resistant), L1, 72 h at 20 °C, motility, mean ± S.E.); 107 ± 7.89 µM in [1] (T. spiralis muscle-stage larvae, 72 h at 37 °C, motility, mean ± S.E.). Besides, the CC50 stood at 14.9 ± 1.39 µM in the series on HepG2 cells and 20 ± 5.28 µM in the series with Caco-2 cells.

Regarding `O=c1c(O)c(-c2ccc(O)c(O)c2)oc2cc(O)cc(O)c12` [Quercetin, quercetin], it took 80.5 ± 20.3 µM to reach a half-maximal effect in the series with C. elegans N2 strain (Caenorhabditis elegans, 72 h) (EC50). This compound also gave an EC50 in the series with C. elegans CB347 strain (Caenorhabditis elegans, 72 h) of 76.2 ± 7.4 µM. Besides, the EC50 in the series on C. elegans JD608 strain was 45.3 ± 4.92 µM. The CC50 at 24 h in [2] is > 1000 µM. Further, the CC50 at 24 h in [3] is > 1000 µM. Moreover, the midpoint of the response in series [1] (Trichinella spiralis, 72 h), the EC50, lay at 147 ± 28.2 µM. In [4] (setting [6]), the “Log2 (FC) 1-Heptadecanoyl-sn-glycero-3-phosphocholine” value is on record as -1.6835, the “Log2 (FC) 3-Phosphoglyceric Acid” value is reported as -1.0514, the “Log2 (FC) 7alpha-Hydroxy-4-cholesten-3-one” value is given as 2.1364 and the “Log2 (FC) Arachidonic acid” value is given as -1.1472. In series [4] (setting [6]), the “Log2 (FC) Coenzyme q6” value came to 1.8385, the “Log2 (FC) Deoxyguanosine” value is given as -2.4539, the “Log2 (FC) Inosine” value was -2.6373 and the “Log2 (FC) LacCer(d18:1/16:0)” value is recorded as 2.6728. Besides, in [4] (setting [6]), the “Log2 (FC) Lignoceric acid” value was determined as 4.0956, the “Log2 (FC) Linoleic acid” value worked out at 2.1922, the “Log2 (FC) Linolenic acid” value is 2.7081 and the “Log2 (FC) LysoPC(0:0/18:0)” value is given as -1.4886. Moreover, in series [4] (setting [6]), the “Log2 (FC) LysoPE(0:0/16:0)” value was -1.8636, the “Log2 (FC) LysoPE(0:0/18:2(9Z,12Z))” value is -1.4991, the “Log2 (FC) Menaquinone 4” value amounted to 2.2163 and the “Log2 (FC) N-Acetyl-D-Galactosamine” value is given as 4.5233. Further, in [4] (setting [6]), the “Log2 (FC) PC(P-18:1(9Z)/P-16:0)” value came out at 2.1307, the “Log2 (FC) Phosphatidylethanolamine” value is recorded as -1.0876, the “Log2 (FC) Tetradecanoylcarnitine” value is -2.0664 and the “Log2 (FC) Vitamin K1” value is 1.8127. In addition, in series [4] (setting [7]), the Down-regulated features was found to be 68 and the Up-regulated features result is listed as “Around 204”. Besides, the Oral bioavailability in [5] was < 5%.

Regarding `O=c1cc(-c2ccc(O)cc2)oc2cc(O)cc(O)c12` [Apigenin, apigenin], the concentration for a half-maximal effect (EC50) is 218 ± 11.2 µM in the series with C. elegans N2 strain (Caenorhabditis elegans, 72 h); 55.8 ± 4.89 µM in the series on C. elegans CB347 strain (Caenorhabditis elegans, 72 h); 51.3 ± 1.46 µM in the series with C. elegans JD608 strain; > 1000 µM in [1] (Trichinella spiralis, 72 h). Besides, the figures for the CC50 at 24 h in series [2] and in [3] were 53.3 ± 4.52 µM and > 1000 µM, respectively.

For the compound `COc1ccc([C@@H]2CC(=O)c3c(O)cc(O)cc3O2)cc1O` [Hesperetin, hesperetin], the EC50 in the series on C. elegans N2 strain (Caenorhabditis elegans, 72 h) was 283 ± 23.9 µM; in the series on C. elegans CB347 strain (Caenorhabditis elegans, 72 h), > 1000 µM; with C. elegans JD608 strain, 51.7 ± 2.92 µM. In addition, the CC50 at 24 h in series [2] was > 1000 µM; in series [3], 56.3 ± 6.18 µM.

Consider `COc1ccc(-c2cc(=O)c3c(OC)c(OC)c(OC)c(OC)c3o2)cc1` [Tangeretin, tangeretin], for which the EC50 was > 1000 µM in the series with C. elegans N2 strain (Caenorhabditis elegans, 72 h); > 1000 µM in the series on C. elegans CB347 strain (Caenorhabditis elegans, 72 h); 43.1 ± 11.2 µM with C. elegans JD608 strain. The CC50 at 24 h in [2] stood at 251 ± 35 µM; in series [3], 531 ± 70.3 µM.

Turning to `CCCSc1ccc2nc(NC(=O)OC)[nH]c2c1` [ABZ, albendazole, reference compound], the EC50 was 672 ± 73 µM in the series with C. elegans N2 strain (Caenorhabditis elegans, 72 h); > 1000 µM in the series with C. elegans CB347 strain (Caenorhabditis elegans, 72 h); 788 ± 22.6 µM in the series with C. elegans JD608 strain; 129 ± 34.1 µM in series [1] (Trichinella spiralis, 72 h). The cytotoxic concentration (CC50) at 24 h in [2] and in series [3] was > 1000 µM in each case.

As for `C[C@@H]1O[C@@H](O[C@H]2[C@H](Oc3cc(O)c4c(c3)O[C@H](c3ccc(O)cc3)CC4=O)O[C@H](CO)[C@@H](O)[C@@H]2O)[C@H](O)[C@H](O)[C@H]1O` [Naringin, naringin], the EC50 is > 1000 µM with C. elegans N2 strain (Caenorhabditis elegans, 72 h); > 1000 µM in the series with C. elegans CB347 strain (Caenorhabditis elegans, 72 h); > 1000 µM in the series on C. elegans JD608 strain. The CC50 at 24 h was > 1000 µM in series [2] and 249 ± 65.3 µM in [3].

These data come from paper PMC12855199 (Scientific Reports, 2025).
